Screening data deposited in PubChem BioAssay by several laboratories.
NF-kB expr up = compounds increasing NF-kB expression in human neuronal cells; NF-kB reporter expression; active compounds read high; AID 1239; fold change at 12.5 µM; hit rate 1.6% among 190,000; in the data active = fold change above about 3.3
FLuc inh counter = counter-screen for luciferase assay inhibitors: firefly luciferase inhibition | inhibition, % at 10 µM | ATPLite firefly luciferase biochemical luminescence, 10 min | hit rate 1.5% among 200,000 | P08659;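 active = inhibition above about 50% when tested at 10 µM, limit read from the data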
Target sequence (P08659 whole entry, looked up): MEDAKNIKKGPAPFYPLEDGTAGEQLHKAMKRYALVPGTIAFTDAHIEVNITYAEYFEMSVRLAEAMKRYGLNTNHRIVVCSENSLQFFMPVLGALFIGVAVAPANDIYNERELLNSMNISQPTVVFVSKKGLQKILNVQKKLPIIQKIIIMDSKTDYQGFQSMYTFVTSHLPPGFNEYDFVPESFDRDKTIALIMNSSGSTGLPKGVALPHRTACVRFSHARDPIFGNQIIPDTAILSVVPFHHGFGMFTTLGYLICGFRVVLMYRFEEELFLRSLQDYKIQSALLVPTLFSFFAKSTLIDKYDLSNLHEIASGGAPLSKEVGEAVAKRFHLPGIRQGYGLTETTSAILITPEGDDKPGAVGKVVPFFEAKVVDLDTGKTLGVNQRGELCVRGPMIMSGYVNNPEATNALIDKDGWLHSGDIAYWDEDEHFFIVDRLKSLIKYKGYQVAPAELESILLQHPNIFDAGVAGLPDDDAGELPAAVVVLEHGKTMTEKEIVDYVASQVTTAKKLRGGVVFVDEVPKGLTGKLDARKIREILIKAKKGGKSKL
APP 5'UTR act = APP 5'UTR luciferase reporter activation; activation, % at 2 µM; AID 1276; hit rate 1% among 190,000; SH-SY5Y APP 5'UTR luciferase reporter, luminescence; zero percent = DMSO vehicle wells;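 active = activation above a set limit, based on mean plus 3 SD of controls, cut at about 140% in these data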
FLuc stim CS = affects firefly luciferase, flagging false hits in luciferase stimulation screens. P08659. ATPlite luciferase biochemical, luminescence, 10 min; 0 = ATP-free wells, 1 = DMSO control. activation factor at 10 µM. 200,000 tested, under 10 active;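 active = luciferase activation factor, scaled between plate controls, of at least 2 with compound at 10 µM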
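Material: Luciferase/luciferin reagent mix; Doses: test compounds dosed from 2 mM stocks in 100% DMSO; Schedule: 10 min incubation after luciferase reagent addition, room temperature; Measured by: luminescence from luciferase reaction; Read-out: luminescence gain marking luciferase activators.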
STAT1 activator = increases IFN-gamma driven STAT1 reporter signal; activation (% of control), % at 5.5 µM; NIH 3T3 STAT1-luciferase reporter, luminescence; 100% = IFN-gamma alone, no compound; hit rate 2.6% among 200,000;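 active = activation above the screen-wide mean activation plus 3 SD, cut at about 130% in these data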;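 note: raw ratio to IFN-gamma control signal so 100% means no change and 0% no light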
STAT1 act conf = STAT1 activation, confirmation assay; shares compounds with STAT1 activator; NIH 3T3 STAT1-luciferase reporter, IFN-gamma potentiation, luminescence; 100% = IFN-gamma EC80 alone, no compound; activation (% of control), % at 5.7 µM; hit rate 97% among 1,200;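 active = activation above a set limit carried over from the earlier primary STAT1 screen, cut at about 140% in these data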;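 note: simple ratio to median IFN-gamma plus DMSO wells so 0% means no light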
NFkB act STAT1ct = activates NF-kappaB, counter-screen to STAT1 activators. hit rate 43% among 1,200. shares compounds with STAT1 activator. HEK293T NF-kB luciferase reporter, TNF-alpha stimulated, luminescence; 100% = TNF-alpha with vehicle only. activation (% of control), % at 5.7 µM;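 active = activation above the mean of solvent-only control wells plus 3 SD, set per campaign, cut at about 130% in these data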;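 note: TNF-alpha given at a submaximal dose yielding about 80% of full reporter signal; values are well signal over median control so 100% means no change and 0% no light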
STAT3 act STAT1c = human STAT3 activation in STAT1 activator counter-screen. shares compounds with STAT1 activator. U3A cells STAT3-luciferase reporter, IL-6, luminescence; cells lack STAT1; 100 = IL-6 alone, no compound effect. activation (% of control), % at 5.7 µM. hit rate 46% among 1,200;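 active = activation above the solvent-only control well mean plus 3 SD, set per plate batch, cut at about 110% in these data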;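 note: 0% = no luminescence and 100% = median IL-6 plus DMSO wells; higher means more STAT3 reporter activation so hits are non-selective activators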
The depositor's hits bear a star. Most compounds without a hit are left out; they make up all but 4.3% or so of the library.

`N#C/C(C(=O)N1CCOCC1)=C1/SC(Cc2ccccc2Cl)C(=O)N1c1ccccc1` (stereo unspecified) gave NF-kB expr up 1.02, FLuc inh counter -6.1, APP 5'UTR act 0.1, FLuc stim CS 1.1 and STAT1 activator 100.4.
CN(C)c1ccc(/C=N/N=C/c2ccccc2O)cc1 was read as NF-kB expr up 3.6*, FLuc inh counter 36.7, APP 5'UTR act 165.3*, FLuc stim CS 0.6, STAT1 activator 156.2*, STAT1 act conf 208.2*, NFkB act STAT1ct 87.2 and STAT3 act STAT1c 75.2.
`CCOc1ccc2nc(SCC#N)c(C#N)cc2c1` gave NF-kB expr up 1.72, FLuc inh counter -6.3, APP 5'UTR act 18.7, FLuc stim CS 1.1, STAT1 activator 165.0*, STAT1 act conf 165.6*, NFkB act STAT1ct 111.0 and STAT3 act STAT1c 86.2.
Screening Cc1cc(NC(=O)CCCn2cc([N+](=O)[O-])cn2)n(Cc2ccc(F)cc2)n1 returned NF-kB expr up 0.99, FLuc inh counter -9.2, APP 5'UTR act 17.1, FLuc stim CS 1.1 and STAT1 activator 91.6.
Screening COc1cccc(NC(=S)/C(=C(\[O-])c2cc(C)n(-c3ccccc3F)c2C)[n+]2ccc(N(C)C)cc2)c1 returned NF-kB expr up 0.57, FLuc inh counter -6.7, APP 5'UTR act 25.8, FLuc stim CS 1.1 and STAT1 activator 70.3.
`CCCOc1ccc(C(=O)Nc2ccc(C)cc2[N+](=O)[O-])cc1` gave NF-kB expr up 1.01, FLuc inh counter -0.2, APP 5'UTR act -0.4, FLuc stim CS 1 and STAT1 activator 110.3.
For O=c1cc(-c2ccco2)oc2ccc(Cl)cc12 the results were NF-kB expr up 1.64, FLuc inh counter -0.7, APP 5'UTR act -4.9, FLuc stim CS 1 and STAT1 activator 108.2.
COc1ccc(C(=O)Nc2ccc(C(F)(F)F)n(C)c2=O)cc1 was read as NF-kB expr up 2.51, FLuc inh counter 11.3, APP 5'UTR act 56.1, FLuc stim CS 0.9 and STAT1 activator 115.9.
`CC(=O)/C=C(\C)Nc1ccc(-c2cnc(-c3ccccc3)o2)cc1` gave NF-kB expr up 4.8*, FLuc inh counter 39.5, APP 5'UTR act 98.7, FLuc stim CS 0.6, STAT1 activator 180.1*, STAT1 act conf 186.3*, NFkB act STAT1ct 108.7 and STAT3 act STAT1c 94.1.
Screening COC(=O)c1c(C)[nH]c(C(=O)OCc2ccc(F)cc2)c1C returned NF-kB expr up 2.69, FLuc inh counter 6.7, APP 5'UTR act 67.6, FLuc stim CS 0.9, STAT1 activator 152.3*, STAT1 act conf 163.3*, NFkB act STAT1ct 124.6 and STAT3 act STAT1c 102.7.
For CCOc1cc(/C=N/NC(=O)c2cccnc2)ccc1OCC(=O)N(C)C the results were NF-kB expr up 1.03, FLuc inh counter -2.9, APP 5'UTR act -16.5, FLuc stim CS 1 and STAT1 activator 99.7.
CCc1ccc(-c2cn3c(n2)SCC3)cc1 was read as NF-kB expr up 7.2*, FLuc inh counter 64.1*, APP 5'UTR act 100.0, FLuc stim CS 0.4, STAT1 activator 153.7*, STAT1 act conf 199.8*, NFkB act STAT1ct 130.2 and STAT3 act STAT1c 95.5.
`C/C(=N/NC(=O)c1ccco1)c1ccc(NC(=O)c2ccc(F)cc2)cc1` gave NF-kB expr up 1.04, FLuc inh counter 3.1, APP 5'UTR act 56.0, FLuc stim CS 1, STAT1 activator 155.3*, STAT1 act conf 125.1, NFkB act STAT1ct 118.3 and STAT3 act STAT1c 96.3.
`O=S(=O)(Cc1cc(N2CCOCC2)nc(-c2ccccn2)n1)c1ccccc1` gave NF-kB expr up 1.51, FLuc inh counter -7.0, APP 5'UTR act -15.2, FLuc stim CS 1.1 and STAT1 activator 109.4.
Screening C=CCNc1nc(-c2cc3ccccc3o2)cs1 returned NF-kB expr up 7.54*, FLuc inh counter 76.1*, APP 5'UTR act 210.1*, FLuc stim CS 0.2, STAT1 activator 185.3*, STAT1 act conf 225.5*, NFkB act STAT1ct 86.4 and STAT3 act STAT1c 84.6.
COc1ccc(NC(=S)N/N=C/c2cccn2Cc2ccc(F)cc2)cc1 was read as NF-kB expr up 1.06, FLuc inh counter -1.6, APP 5'UTR act 10.0, FLuc stim CS 1 and STAT1 activator 91.2.
For Cn1cccc1/C=C1\CCC/C(=C\c2cccn2C)C1=O the results were NF-kB expr up 5.99*, FLuc inh counter 21.3, APP 5'UTR act 143.2*, FLuc stim CS 0.8, STAT1 activator 151.9*, STAT1 act conf 228.5*, NFkB act STAT1ct 155.2* and STAT3 act STAT1c 107.7.
`Cc1ccc(NC(=O)N2CCCC2C(=O)NCC2CCCO2)cc1` (stereo unspecified) gave NF-kB expr up 1.16, FLuc inh counter -2.6, APP 5'UTR act -10.8, FLuc stim CS 1 and STAT1 activator 99.7.
Cc1ccc(C(=O)c2sc3nsc(C)c3c2N)cc1 was read as NF-kB expr up 6.33*, FLuc inh counter 6.6, APP 5'UTR act 197.9*, FLuc stim CS 0.9, STAT1 activator 154.2*, STAT1 act conf 238.6*, NFkB act STAT1ct 145.0* and STAT3 act STAT1c 113.6*.
For Cc1ccc(Cc2cnc(NC(=O)c3cccs3)s2)cc1 the results were NF-kB expr up 7.11*, FLuc inh counter 9.1, APP 5'UTR act 170.1*, FLuc stim CS 0.9, STAT1 activator 170.8*, STAT1 act conf 218.9*, NFkB act STAT1ct 143.2* and STAT3 act STAT1c 132.7*.
Screening COc1ccc2oc(=O)c(/C(C)=N/Nc3nc(-c4cc(C)ccc4C)cs3)cc2c1 returned NF-kB expr up 1.04, FLuc inh counter -9.1, APP 5'UTR act -6.7, FLuc stim CS 1.1 and STAT1 activator 101.7.
S=C1NCCOCCOCCNC(=S)N2CCOCCOCCN1CCOCCOCC2 was read as NF-kB expr up 1.04, FLuc inh counter -4.5, APP 5'UTR act 6.6, FLuc stim CS 1 and STAT1 activator 98.8.
`O=C(NCCN1C(=O)S/C(=C\c2ccc(F)cc2)C1=O)C1CCN(S(=O)(=O)c2cccs2)CC1` gave NF-kB expr up 1.03, FLuc inh counter 1.9, APP 5'UTR act -9.2, FLuc stim CS 1 and STAT1 activator 95.6.
Screening COc1ccc2oc(-c3ccco3)cc(=O)c2c1 returned NF-kB expr up 1.29, FLuc inh counter 58.8*, APP 5'UTR act 83.0, FLuc stim CS 0.4, STAT1 activator 160.3*, STAT1 act conf 183.1*, NFkB act STAT1ct 122.4 and STAT3 act STAT1c 105.4.
`N#C/C(=C\c1ccc([N+](=O)[O-])cc1)c1nc(C2CC2)cs1` gave NF-kB expr up 1.5, FLuc inh counter 4.0, APP 5'UTR act 28.8, FLuc stim CS 1 and STAT1 activator 105.6.
